Test results from ChEMBL document CHEMBL3124784, “Synthesis, in vitro antiplasmodial activity and cytotoxicity of a series of artemisinin-triazine hybrids and hybrid-dimers” (Eur J Med Chem, 2014).

What was measured:
[1] = Selectivity index, ratio of IC50 for CHO cells to IC50 for asexual erythrocytic stage of chloroquine-sensitive Plasmodium falciparum NF54; assay type: toxicity, cell-based; details: hamster; read-out: Ratio IC50
CHO = assay: Cytotoxicity against CHO cells after 48 hrs by MTT assay; assay type: cell-based; details: Cricetulus griseus
[2] = Resistance index, ratio of IC50 for asexual erythrocytic stage of chloroquine-resistant Plasmodium falciparum Dd2 to IC50 for asexual erythrocytic stage of chloroquine-sensitive Plasmodium falciparum NF54; assay type: functional
Plasmodium falciparum [3] = assay: Antiplasmodial activity against asexual erythrocytic stage of chloroquine-resistant Plasmodium falciparum Dd2 assessed as parasite growth inhibition after 48 hrs by lactate dehydrogenase assay; assay type: functional, organism-based; details: Dd2, 48 h
Procedure, shortened: (§1)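 pLDH assay (modified Makler method) on cultured parasites, 48 h exposure. Stocks 20 mg/mL in 100% DMSO, stored at −20 °C, diluted in complete medium on the day of analysis; suspensions tested if not fully dissolved. Two-fold serial dilutions over ten concentrations; references started at 1000 ng/mL. Full dose-response for IC50; triplicate on one occasion.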

Plasmodium falciparum [4] = assay: Antiplasmodial activity against asexual erythrocytic stage of chloroquine-sensitive Plasmodium falciparum NF54 assessed as parasite growth inhibition after 48 hrs by lactate dehydrogenase assay; assay type: functional, organism-based; details: NF54, 48 h; procedure, shortened: as §1
Plasmodium falciparum [5] = assay: Potency index, ratio of pyrimethamine IC50 to compound IC50 for asexual erythrocytic stage of chloroquine-sensitive Plasmodium falciparum NF54; assay type: functional
Plasmodium falciparum [6] = assay: Potency index, ratio of chloroquine IC50 to compound IC50 for asexual erythrocytic stage of chloroquine-sensitive Plasmodium falciparum NF54; assay type: functional

| Structure (SMILES) | selectivity ratio [1] | IC50 (CHO) | Ratio IC50 [2] | IC50 (Plasmodium falciparum [3]) [nM] | IC50 (Plasmodium falciparum [4]) [nM] | Ratio IC50 (Plasmodium falciparum [5]) | Ratio IC50 (Plasmodium falciparum [6]) |
| --- | --- | --- | --- | --- | --- | --- | --- |
| C[C@H]1[C@@H](O)O[C@@H]2O[C@@]3(C)CC[C@H]4[C@H](C)CC[C@@H]1[C@@]24OO3 [ARTENIMOL] | 162000 | 148000 nM | 9.7 | 8.8 | 0.9 |  |  |
| C[C@H]1[C@@H](OCCN(CCNc2nc(Nc3ccccc3)nc(N3CCOCC3)n2)CCO[C@H]2O[C@@H]3O[C@@]4(C)CC[C@H]5[C@H](C)CC[C@@H]([C@H]2C)[C@@]35OO4)O[C@@H]2O[C@@]3(C)CC[C@H]4[C@H](C)CC[C@@H]1[C@@]24OO3.O=C(O)C(=O)O | > 13500 | > 100 µg/mL | 1.3 | 10.2 | 7.9 | <=6000 |  |
| COc1ccc(Nc2nc(NCCN(CCO[C@H]3O[C@@H]4O[C@@]5(C)CC[C@H]6[C@H](C)CC[C@@H]([C@H]3C)[C@@]46OO5)CCO[C@H]3O[C@@H]4O[C@@]5(C)CC[C@H]6[C@H](C)CC[C@@H]([C@H]3C)[C@@]46OO5)nc(N3CCOCC3)n2)cc1.O=C(O)C(=O)O | 35 | 900 nM | 1.4 | 35.9 | 25.8 | <=6000 |  |
| CCc1nc(N)nc(N)c1-c1ccc(Cl)cc1 [PYRIMETHAMINE] |  | 271000 nM |  | 60700 | 33000 |  |  |
| COc1ccc(Nc2nc(NCCN(CCO[C@H]3O[C@@H]4O[C@@]5(C)CC[C@H]6[C@H](C)CC[C@@H]([C@H]3C)[C@@]46OO5)CCO[C@H]3O[C@@H]4O[C@@]5(C)CC[C@H]6[C@H](C)CC[C@@H]([C@H]3C)[C@@]46OO5)nc(Nc3ccc(OC)cc3)n2)cc1.O=C(O)C(=O)O | > 18200 | > 100 µg/mL | 1.9 | 10.6 | 5.5 | <=6000 | 2 |
| COc1ccc(Nc2nc(NCCN(CCO[C@H]3O[C@@H]4O[C@@]5(C)CC[C@H]6[C@H](C)CC[C@@H]([C@H]3C)[C@@]46OO5)CCO[C@H]3O[C@@H]4O[C@@]5(C)CC[C@H]6[C@H](C)CC[C@@H]([C@H]3C)[C@@]46OO5)nc(NCCN(C(C)C)C(C)C)n2)cc1.O=C(O)C(=O)O | > 3080 | > 100 µg/mL | 1 | 33.1 | 31.8 | <=6000 |  |
| C[C@H]1[C@@H](OCCN(CCNc2nc(Nc3ccccc3)nc(Nc3ccccc3)n2)CCO[C@H]2O[C@@H]3O[C@@]4(C)CC[C@H]5[C@H](C)CC[C@@H]([C@H]2C)[C@@]35OO4)O[C@@H]2O[C@@]3(C)CC[C@H]4[C@H](C)CC[C@@H]1[C@@]24OO3.O=C(O)C(=O)O | 54 | 700 nM | 0.8 | 10.3 | 12.9 | <=6000 |  |
| COc1ccc(Nc2nc(NCCN(CCO[C@H]3O[C@@H]4O[C@@]5(C)CC[C@H]6[C@H](C)CC[C@@H]([C@H]3C)[C@@]46OO5)CCO[C@H]3O[C@@H]4O[C@@]5(C)CC[C@H]6[C@H](C)CC[C@@H]([C@H]3C)[C@@]46OO5)nc(N3CCCCC3)n2)cc1.O=C(O)C(=O)O | 1470 | 17000 nM | 1.2 | 13.6 | 11.6 | <=6000 |  |
| COc1ccc(Nc2nc(NCCNCCO[C@H]3O[C@@H]4O[C@@]5(C)CC[C@H]6[C@H](C)CC[C@@H]([C@H]3C)[C@@]46OO5)nc(NCCN(C(C)C)C(C)C)n2)cc1.O=C(O)C(=O)O | 23 | 900 nM | 1.9 | 74.7 | 39.1 | <=6000 |  |
| C[C@H]1[C@@H](OCCNCCNc2nc(Nc3ccccc3)nc(Nc3ccccc3)n2)O[C@@H]2O[C@@]3(C)CC[C@H]4[C@H](C)CC[C@@H]1[C@@]24OO3.O=C(O)C(=O)O | 588 | 16000 nM | 2.2 | 59.1 | 27.2 | <=6000 |  |
| COc1ccc(Nc2nc(NCCNCCO[C@H]3O[C@@H]4O[C@@]5(C)CC[C@H]6[C@H](C)CC[C@@H]([C@H]3C)[C@@]46OO5)nc(Nc3ccccc3)n2)cc1.O=C(O)C(=O)O | > 5050 | > 100 µg/mL | 1.5 | 28.8 | 19.8 | <=6000 |  |
| COc1ccc(Nc2nc(NCCNCCO[C@H]3O[C@@H]4O[C@@]5(C)CC[C@H]6[C@H](C)CC[C@@H]([C@H]3C)[C@@]46OO5)nc(N3CCOCC3)n2)cc1.O=C(O)C(=O)O | 81 | 3100 nM | 1.5 | 57.4 | 38.5 | <=6000 |  |
| C[C@H]1[C@H](OC(=O)CCC(=O)O)O[C@@H]2O[C@@]3(C)CC[C@H]4[C@H](C)CC[C@@H]1[C@@]24OO3 [ARTESUNATE] |  |  |  | 8.1 | < 5.2 |  |  |
| COc1ccc(Nc2nc(NCCNCCO[C@H]3O[C@@H]4O[C@@]5(C)CC[C@H]6[C@H](C)CC[C@@H]([C@H]3C)[C@@]46OO5)nc(N3CCCCC3)n2)cc1.O=C(O)C(=O)O | 105 | 3000 nM | 1.7 | 46.3 | 28 | <=6000 |  |
| C[C@H]1[C@@H](OCCNCCNc2nc(N3CCOCC3)nc(N3CCOCC3)n2)O[C@@H]2O[C@@]3(C)CC[C@H]4[C@H](C)CC[C@@H]1[C@@]24OO3.O=C(O)C(=O)O | 160 | 3100 nM | 4.4 | 85 | 19.3 | <=6000 |  |
| CC[C@H]1CN2CCc3cc(OC)c(OC)cc3[C@@H]2C[C@@H]1C[C@H]1NCCc2cc(OC)c(OC)cc21 [EMETINE] |  | 100 nM |  |  |  |  |  |
| C[C@H]1[C@@H](OCCNCCNc2nc(N3CCCCC3)nc(N3CCCCC3)n2)O[C@@H]2O[C@@]3(C)CC[C@H]4[C@H](C)CC[C@@H]1[C@@]24OO3.O=C(O)C(=O)O | 150 | 3100 nM | 2.3 | 47.5 | 20.6 | <=6000 |  |
